Data published in ChEMBL document CHEMBL1125219, “A selective, reversible, competitive inhibitor of monoamine oxidase A containing no nitrogen, with negligible potentiation of tyramine-induced blood pressure rise” (J Med Chem, 1991).

Key:
[1] = target: T1, Amine oxidase [flavin-containing] A (Rattus norvegicus, UniProt P21396); experiment: The compound was tested in vitro for inhibition of Monoamine Oxidase A from rat brain
T1 sequence (P21396 whole entry): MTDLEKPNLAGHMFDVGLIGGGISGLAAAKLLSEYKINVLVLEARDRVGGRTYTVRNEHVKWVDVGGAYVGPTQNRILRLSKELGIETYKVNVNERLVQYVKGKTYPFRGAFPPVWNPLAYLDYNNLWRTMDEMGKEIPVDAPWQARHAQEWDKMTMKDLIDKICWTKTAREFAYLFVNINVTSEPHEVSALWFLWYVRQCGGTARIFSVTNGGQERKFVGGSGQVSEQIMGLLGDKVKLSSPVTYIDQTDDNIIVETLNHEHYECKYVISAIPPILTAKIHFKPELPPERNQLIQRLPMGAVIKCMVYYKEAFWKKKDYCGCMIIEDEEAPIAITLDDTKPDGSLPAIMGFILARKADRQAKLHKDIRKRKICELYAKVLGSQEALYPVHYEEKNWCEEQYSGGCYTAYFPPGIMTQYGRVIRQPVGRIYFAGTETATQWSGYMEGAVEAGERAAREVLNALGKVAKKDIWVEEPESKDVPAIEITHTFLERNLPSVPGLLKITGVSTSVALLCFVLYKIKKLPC
Summary of the method: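 Double-label radiometric assay on washed rat brain mitochondria with the test agent in vitro. Substrates were at about twice Km, and each activity was independent of the other.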

[2] = target: T1, Amine oxidase [flavin-containing] A; experiment: The compound was tested ex vivo for inhibition of Monoamine Oxidase A in rat brain; type: functional, tissue-based
[3] = target: T1, Amine oxidase [flavin-containing] A; experiment: In vitro binding affinity towards Monoamine Oxidase A in rat
[4] = target: T2, Amine oxidase [flavin-containing] A (Homo sapiens, UniProt P21397); experiment: In vitro binding affinity towards Monoamine Oxidase A in human
T2 sequence (P21397 whole entry): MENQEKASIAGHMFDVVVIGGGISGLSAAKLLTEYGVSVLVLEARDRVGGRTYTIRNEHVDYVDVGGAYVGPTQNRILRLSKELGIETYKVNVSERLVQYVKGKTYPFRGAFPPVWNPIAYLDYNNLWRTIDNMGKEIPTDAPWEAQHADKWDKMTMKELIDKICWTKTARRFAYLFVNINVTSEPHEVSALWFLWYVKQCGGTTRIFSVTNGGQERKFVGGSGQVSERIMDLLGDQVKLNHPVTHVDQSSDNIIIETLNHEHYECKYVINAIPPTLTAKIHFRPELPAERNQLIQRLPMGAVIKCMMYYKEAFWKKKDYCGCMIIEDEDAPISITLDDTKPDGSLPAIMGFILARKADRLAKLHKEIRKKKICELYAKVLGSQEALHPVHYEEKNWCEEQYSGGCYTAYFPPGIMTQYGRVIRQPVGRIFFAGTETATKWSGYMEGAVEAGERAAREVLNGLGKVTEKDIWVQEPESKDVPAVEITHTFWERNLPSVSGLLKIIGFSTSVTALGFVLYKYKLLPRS

[5] = target: T1, Amine oxidase [flavin-containing] A; experiment: In vivo effective dose against Monoamine Oxidase A in rat brain; type: functional, organism-based
[6] = target: T1, Amine oxidase [flavin-containing] A; experiment: The compound was tested ex vivo for percentage inhibition of Monoamine Oxidase A in rat brain at 20 mg/Kg; type: functional, tissue-based
[7] = target: T1, Amine oxidase [flavin-containing] A; experiment: The compound was tested ex vivo for percentage inhibition of Monoamine Oxidase A in rat brain at 30 mg/kg; type: functional, organism-based; set-up: dose 30 mg/kg
[8] = target: T1, Amine oxidase [flavin-containing] A; experiment: The compound was tested ex vivo for percentage inhibition of Monoamine Oxidase A in rat brain at 20 mg/kg; NS=No significant inhibition; type: functional, organism-based; set-up: dose 20 mg/kg

| IC50 [1] [nM] | ED50 [2] [mg/kg] | Compound | also measured |
| --- | --- | --- | --- |
| 400 | 30 | CC(O)c1cccc2c1S(=O)(=O)c1ccccc1O2 (configuration not stated) | – |
| 1200 | 20 | O=S1(=O)c2ccccc2Oc2cccc(C(O)CO)c21 (configuration not stated) | – |
| 35 | 20 | CCc1cccc2c1S(=O)(=O)c1ccccc1O2 | Ki [3]: 10 nM; Ki [4]: 10 nM; ED50 [5]: 8 mg/kg |
| 20 | – | O=S1(=O)c2ccccc2Oc2cccc(CCO)c21 | inhibition at 20 mg/kg [6]: 55% |
| 40 | 20 | C=Cc1cccc2c1S(=O)(=O)c1ccccc1O2 | – |
| 2000 | – | CC(=O)c1cccc2c1S(=O)(=O)c1ccccc1O2 | inhibition at 30 mg/kg [7]: 70% |
| 30000 | – | O=C(O)Cc1cccc2c1S(=O)(=O)c1ccccc1O2 | Inhibition [8]: Not Active |
